High-throughput results: PubChem, Johns Hopkins Ion Channel Center
MrgX1 ag: activates human MrgX1 receptor signaling; B-score at 10 µM; 0.44% of 310,000 active; MrgX1-HEK293 cells, Fluo-4 calcium fluorescence, agonist mode; active compounds read high;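 active = calcium response B-score plate-corrected fluorescence ratio at least 3 library SD, with starting fluorescence B-score inside 5 SD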
Target sequence (Q96LB2 whole entry, looked up): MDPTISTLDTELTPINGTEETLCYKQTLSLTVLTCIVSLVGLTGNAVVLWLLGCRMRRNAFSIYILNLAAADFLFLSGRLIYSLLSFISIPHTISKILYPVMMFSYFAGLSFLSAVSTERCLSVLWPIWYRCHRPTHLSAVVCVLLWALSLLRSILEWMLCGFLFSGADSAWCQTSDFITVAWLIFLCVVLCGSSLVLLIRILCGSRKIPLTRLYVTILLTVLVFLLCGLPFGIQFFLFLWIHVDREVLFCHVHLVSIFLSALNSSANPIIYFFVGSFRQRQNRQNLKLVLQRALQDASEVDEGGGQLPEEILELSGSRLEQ
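Material: MrgX1-expressing HEK293 cells / Dosing: compound as first of three additions / Incubation: overnight seeding, then 1 h dark dye loading / Signal: Fluo-4 NW calcium fluorescence / Evaluation: B-scored fluorescence response ratio / Benchmarks: positive and negative control wells on each plate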
RGS4 pot: potentiators or activators of RGS4; HEK293 M3R/inducible RGS4, carbachol calcium flux Fluo4; active compounds read low; B-score at 10 µM; 0.92% of 310,000 active; AID 463111;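 active = B-score of the integrated calcium signal more than 4 SD below the library mean, with starting fluorescence not abnormally high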;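 note: negative B-score means reduced calcium response which marks RGS4 activation or potentiation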
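Detection: kinetic calcium fluorescence imaging with Fluo4-AM dye, 2 µM / Material: HEK293 cells with stable M3R and inducible RGS4 / Schedule: recording 10 s baseline at 1 Hz, 100 s post-agonist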
RGS4 block: inhibitors of human RGS4. P49798. HEK293 M3R/RGS4 inducible, Fluo-4 calcium flux; active compounds read high; triggered by carbachol at its EC20. B-score at 10 µM. 0.45% of 310,000 active. AID 463165;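 active = B-score, a plate-corrected calcium signal, over three deviations above library mean, with baseline fluorescence within five deviations of library mean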;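 note: RGS4 expression induced by doxycycline in cells with stable M3 receptor; B-score is computed from the integrated fluorescence ratio over baseline after carbachol; higher B-score means a larger calcium signal and so more RGS4 inhibition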
Target sequence (P49798 whole entry, looked up): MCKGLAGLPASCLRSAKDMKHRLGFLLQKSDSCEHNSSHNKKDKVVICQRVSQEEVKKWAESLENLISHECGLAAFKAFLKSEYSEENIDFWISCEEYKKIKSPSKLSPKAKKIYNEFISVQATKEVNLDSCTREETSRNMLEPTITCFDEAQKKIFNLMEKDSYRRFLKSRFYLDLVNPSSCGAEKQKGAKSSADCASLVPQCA
MrgX1 PAM: human MrgX1 positive allosteric modulation, primary screen. Q96LB2. MrgX1-HEK293, Fluo-4 calcium flux, FDSS; active compounds read high. 0.63% of 310,000 active. B-score at 10 µM. AID 588675;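 active = plate-corrected calcium response at least 3 library SD above typical, normal starting fluorescence, not activating the receptor alone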;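 note: compound read alongside a low EC10 to EC30 dose of BAM8-22 agonist; peak minus trough fluorescence over baseline measured at the second addition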
MrgX1 antagonist: antagonists of human MrgX1 receptor. 1.3% of 310,000 active. AID 588676. B-score at 10 µM. MRGX1-HEK293 calcium flux, Fluo-4, BAM8-22 antagonism; active compounds read low;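 active = calcium-response B-score plate-corrected more than 3 library SD below zero, starting fluorescence within 5 deviations, no agonist response on first addition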;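 note: peak minus trough fluorescence over baseline after final BAM8-22 challenge near maximal dose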
RGS4 activ val: RGS4 activation, validation assay | shares compounds with RGS4 pot | HEK293 M3R/RGS4 inducible, carbachol calcium flux Fluo4 | AID 602282 | 89% of 1,100 active | inhibition, % at 10 µM;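 active = inhibition above 3 SD of the buffer control wells, cut at about 41% in these data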;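 note: signal is the integrated peak-minus-minimum Fluo4 fluorescence over baseline ratio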
RGS4 act ctr: activity in cells without induced RGS4 expression; shares compounds with RGS4 pot; HEK293 M3R non-induced RGS4, Fluo4 calcium flux; after carbachol challenge at its EC90; inhibition, % at 10 µM; 82% of 1,100 active; AID 602283;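 active = inhibition exceeding 3 SD of buffer-only control wells, cut at about 26% in these data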;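 note: percent drop in integrated peak-minus-baseline over baseline Fluo4 ratio after carbachol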
Starred values were filed as active, the others as inactive. In the library only some 3.5% were active in any assay of this set; here they are far more common.

`Cc1ccc(CNC(=O)CSc2nc3c(sc4ccccc43)c(=O)n2CCCN2CCCC2)cc1` gave MrgX1 ag inactive, RGS4 pot -11*, RGS4 block inactive, MrgX1 PAM inactive, MrgX1 antagonist inactive, RGS4 activ val 94.0* and RGS4 act ctr 96.8*.
`O=C(/C=C/c1ccccc1)NC(NC(=S)Nc1cccc(O)c1)C(Cl)(Cl)Cl` (centres undefined) gave MrgX1 ag inactive, RGS4 pot inactive, RGS4 block inactive, MrgX1 PAM inactive and MrgX1 antagonist inactive.
O=C(c1cc2c(s1)CCC2)N1C(=O)c2ccccc2S1(=O)=O was read as MrgX1 ag inactive, RGS4 pot inactive, RGS4 block inactive, MrgX1 PAM inactive and MrgX1 antagonist inactive.
`CC1CCN(CC(=O)Nc2ccccc2-c2ccccc2)CC1` gave MrgX1 ag inactive, RGS4 pot -9.14*, RGS4 block inactive, MrgX1 PAM inactive, MrgX1 antagonist inactive, RGS4 activ val 91.5* and RGS4 act ctr 61.3*.
CCOCCc1nnc(NC(=O)CCC2CCCCC2)s1 was read as MrgX1 ag inactive, RGS4 pot inactive, RGS4 block inactive, MrgX1 PAM inactive and MrgX1 antagonist inactive.
`Cc1cc2c(cc1C)NC(c1c(C)n(C)n(-c3ccccc3)c1=O)C1=C(CC(C)(C)CC1=O)N2` (centres undefined) gave MrgX1 ag inactive, RGS4 pot -10.9*, RGS4 block inactive, MrgX1 PAM inactive, MrgX1 antagonist inactive, RGS4 activ val 71.0* and RGS4 act ctr 62.3*.
Screening CCOC(=O)C1CCN(C(=O)c2c(-c3c(F)cccc3Cl)noc2C)CC1 returned MrgX1 ag inactive, RGS4 pot inactive, RGS4 block inactive, MrgX1 PAM inactive and MrgX1 antagonist inactive.
For O=C(CN1CCN(CCOCCO)CC1)N1c2ccccc2Sc2ccc(Cl)cc21 the results were MrgX1 ag inactive, RGS4 pot -9.11*, RGS4 block inactive, MrgX1 PAM inactive, MrgX1 antagonist inactive, RGS4 activ val 88.5* and RGS4 act ctr 63.8*.
Screening CCCCOc1ccc(CSc2nnc(C)n2N)cc1[N+](=O)[O-] returned MrgX1 ag inactive, RGS4 pot inactive, RGS4 block inactive, MrgX1 PAM inactive and MrgX1 antagonist inactive.
O=C1CNC(=S)N1Cc1ccc(F)cc1 was read as MrgX1 ag inactive, RGS4 pot inactive, RGS4 block inactive, MrgX1 PAM inactive and MrgX1 antagonist inactive.
Screening COc1ccc(NC(=O)C2(S(=O)(=O)c3ccc(C)cc3)CC2)cc1 returned MrgX1 ag inactive, RGS4 pot inactive, RGS4 block inactive, MrgX1 PAM inactive and MrgX1 antagonist inactive.
Screening CC1CC(OC(=O)C(O)c2ccccc2)CC(C)(C)N1C (centres undefined) returned MrgX1 ag inactive, RGS4 pot -10.3*, RGS4 block inactive, MrgX1 PAM inactive, MrgX1 antagonist inactive, RGS4 activ val 77.0* and RGS4 act ctr 38.3*.
For CCOC(=O)C(CN1CCCC1)c1ccccc1 (centres undefined) the results were MrgX1 ag inactive, RGS4 pot inactive, RGS4 block inactive, MrgX1 PAM inactive and MrgX1 antagonist inactive.
CCOC(=O)c1ccc(NC(=S)N2CCSC2c2ccc(Br)cc2)cc1 (centres undefined) was read as MrgX1 ag inactive, RGS4 pot -8.09*, RGS4 block inactive, MrgX1 PAM inactive, MrgX1 antagonist inactive, RGS4 activ val 92.5* and RGS4 act ctr 91.3*.
`CN1CCC(C2(O)c3ccccc3CSc3sccc32)CC1` (centres undefined) gave MrgX1 ag inactive, MrgX1 PAM inactive and MrgX1 antagonist inactive.
Screening CCOc1ccc(NC(=O)CN(C)C(=O)C2CCN(c3ncnc4sc(C)c(C)c34)CC2)cc1OCC returned MrgX1 ag inactive, RGS4 pot inactive, RGS4 block inactive, MrgX1 PAM inactive and MrgX1 antagonist inactive.
CC(=O)C1=C(C)OC(N)=C(C#N)C1c1cc([N+](=O)[O-])ccc1Cl (centres undefined) was read as MrgX1 ag inactive, RGS4 pot inactive, RGS4 block inactive, MrgX1 PAM inactive and MrgX1 antagonist inactive.
Screening CCN(CC)CCn1c(NC(=O)c2ccc(C(F)(F)F)cc2)nc2ccccc21 returned MrgX1 ag inactive, RGS4 pot inactive, RGS4 block inactive, MrgX1 PAM inactive and MrgX1 antagonist inactive.
For CN1CCN(CC(=O)N2c3ccccc3Sc3ccccc32)CC1 the results were MrgX1 ag inactive, RGS4 pot -11.3*, RGS4 block inactive, MrgX1 PAM inactive, MrgX1 antagonist inactive, RGS4 activ val 91.5* and RGS4 act ctr 75.8*.
COc1ccc(N2C(=O)CSC2c2cccc(OC)c2OC)cc1 (centres undefined) was read as MrgX1 ag inactive, RGS4 pot -11.3*, RGS4 block inactive, MrgX1 PAM inactive, MrgX1 antagonist inactive, RGS4 activ val 85.5* and RGS4 act ctr 46.3*.
`O=C(CN1CCCCCC1)N1c2ccccc2Sc2ccccc21` gave MrgX1 ag inactive, RGS4 pot -10.6*, RGS4 block inactive, MrgX1 PAM inactive, MrgX1 antagonist inactive, RGS4 activ val 91.5* and RGS4 act ctr 91.8*.
`Cc1ccc(SCCNC(=O)c2ccc([N+](=O)[O-])c(C)c2)cc1` gave MrgX1 ag inactive, RGS4 pot inactive, RGS4 block inactive, MrgX1 PAM inactive and MrgX1 antagonist inactive.
CC1CCN(CCCCOc2ccccc2-c2ccccc2)CC1 was read as MrgX1 ag inactive, RGS4 pot -8.36*, RGS4 block inactive, MrgX1 PAM inactive, MrgX1 antagonist inactive, RGS4 activ val 72.5* and RGS4 act ctr 83.8*.
CC(C)=CCc1c(O)cc(O)c2c1OC(c1ccc(O)cc1)CC2=O (centres undefined) was read as MrgX1 ag inactive, RGS4 pot -9.93*, RGS4 block inactive, MrgX1 PAM inactive, MrgX1 antagonist inactive, RGS4 activ val 90.5* and RGS4 act ctr 85.8*.
For C/C(=N\NC(=O)c1ccc(CN2CCc3ccccc3C2)cc1)c1ccccc1O the results were MrgX1 ag inactive, RGS4 pot -13.7*, RGS4 block inactive, MrgX1 PAM inactive, MrgX1 antagonist -5.02*, RGS4 activ val 94.0* and RGS4 act ctr 96.3*.
